Screening data (PubChem BioAssay)
Only a selection was taken, and hits are over-represented in it overall.
CD11b adhes enh: enhancers of CD11b/CD18 adhesion to fibrinogen, primary screen, K562 cells, luminescence; AID 1499, 2009; ATPlite luminescence; 0.07% of 93,000 active; activation, % at 10 µM;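 active = 10 µM primary screen giving 50% or more activity, confirmed by 40% or more on retest at that dose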
Target sequence (P05107 whole entry, looked up, other chains not shown): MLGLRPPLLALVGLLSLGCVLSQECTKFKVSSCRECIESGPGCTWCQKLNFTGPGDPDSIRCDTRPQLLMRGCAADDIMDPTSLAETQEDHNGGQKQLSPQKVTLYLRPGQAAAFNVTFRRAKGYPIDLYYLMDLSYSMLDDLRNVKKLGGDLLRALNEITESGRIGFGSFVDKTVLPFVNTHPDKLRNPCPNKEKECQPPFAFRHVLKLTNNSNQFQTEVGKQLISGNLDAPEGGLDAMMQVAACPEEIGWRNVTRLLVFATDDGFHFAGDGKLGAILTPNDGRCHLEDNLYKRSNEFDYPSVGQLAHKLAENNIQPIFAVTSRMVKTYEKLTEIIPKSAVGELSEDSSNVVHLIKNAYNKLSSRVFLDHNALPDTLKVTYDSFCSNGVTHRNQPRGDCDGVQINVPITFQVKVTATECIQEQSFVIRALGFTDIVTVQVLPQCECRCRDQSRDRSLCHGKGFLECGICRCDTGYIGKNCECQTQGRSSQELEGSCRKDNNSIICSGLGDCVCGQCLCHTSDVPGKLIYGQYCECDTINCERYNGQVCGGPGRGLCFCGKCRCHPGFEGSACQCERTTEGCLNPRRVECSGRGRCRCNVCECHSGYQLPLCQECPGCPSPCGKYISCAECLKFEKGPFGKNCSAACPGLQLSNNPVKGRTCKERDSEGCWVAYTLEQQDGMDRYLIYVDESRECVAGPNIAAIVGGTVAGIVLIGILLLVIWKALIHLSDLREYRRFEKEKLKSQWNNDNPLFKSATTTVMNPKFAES
Mac1 fbg inh: inhibitors of CD11b/CD18 adhesion to fibrinogen, primary screen, K562 cells, luminescence | 0.54% of 93,000 active | AID 1497, 2009 | ATPlite luminescence; Mn2+ added to activate the integrin | inhibition, % at 10 µM;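 active = primary inhibition of 50% or more at 10 µM, then 40% or more on retest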
Ecoli WT expand: growth inhibitors of wild-type E. coli, primary screen, strain BW25113, expanded library, OD600; OD600 absorbance; growth inhibition, % at 100 µM; 0.15% of 98,000 active;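 active = growth inhibition above about 50% at one test dose, limit read from the data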;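 note: growth measured after 20 h incubation at 37 °C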
Ecoli tolC: growth inhibitors of E. coli tolC mutant, primary screen, strain BW25113 ΔtolC::kan, 384-well. AID 573, 2007. OD615. 2.2% of 65,000 active. growth inhibition, % at 10 µM (by protocol);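 active = growth inhibition at or above a cutoff equal to the mean over every tested compound plus 3 SD, cut at about 60% in these data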;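 note: growth measured after 20 h incubation at 37 °C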
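Test system – E. coli BW25113 ΔtolC::kan, tolC deletion mutant strain · Detection – OD at 615 nm · Buffer or medium – LB with kanamycin 50 µg/mL · Times – 20 h compound exposure of bacteria at 37 °C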
Numbers without * were called inactive; nt = no result shown.

SMILES	CD11b adhes enh	Mac1 fbg inh	Ecoli WT expand	Ecoli tolC
CCC(Sc1nnnn1-c1ccccc1)C(=O)Nc1nc2ccccc2s1 (stereo unspecified)	nt	nt	-38	74*
CC(C)c1ccc(-c2noc(C3CCCN(C(=O)c4ccc(F)cc4F)C3)n2)cc1 (stereo unspecified)	-6	77	-22	68*
Cn1c(-c2ccc3c(c2)OCO3)cnc1N	0	-26	-2	91*
CCCCCCCC(=O)N/N=C/c1ccc([N+](=O)[O-])o1	9	-8	nt	nt
FC(F)Sc1ccc(NC(=S)NCC2CCCCC2)cc1	-10	92*	11	nt
CN1C(=O)C2(OCC(COc3ccc(Cl)cc3)O2)c2ccccc21 (stereo unspecified)	-3	16	-8	71*
N#Cc1nc(COc2ccc(Br)cc2)oc1NCCCn1ccnc1	3	-13	38	97*
C=CCn1c(NC(C)c2cc(Cl)ccc2O)nc2ccccc21 (stereo unspecified)	0	18	4	100*
CCNc1nc(Oc2ccccc2)nc(OC(C)C(=O)OCC)n1 (stereo unspecified)	nt	nt	6	2
COc1ccccc1-c1cc2nc(C)c(CCC(=O)NC(C)CCc3ccco3)c(C)n2n1 (stereo unspecified)	3	-1	0	nt
Cc1ccc(-c2noc(CN(C(=O)C(c3ccccc3)c3ccccc3)C(C)C)n2)cc1	nt	nt	-19	nt
CCc1nc(SCC(=O)Nc2nc3c(s2)CCCC3)c2ccccc2n1	nt	nt	-1	nt
CCOC(=O)N1CCC(NC(=O)C2CCCN(Cc3nc(-c4cccc(Cl)c4)oc3C)C2)CC1 (stereo unspecified)	-3	60*	1	7
COc1ccc(-n2c(C)nc3c(cnn3-c3ccc(Cl)cc3)c2=O)cc1	1	4	-2	75*
O=C(NNC(=O)c1cccnc1)Nc1ccc(Cl)c(Cl)c1	nt	nt	2	nt
O=C(NCCCN1CCCCCC1)C1CC(=O)N(CCc2ccccc2)C1 (stereo unspecified)	82*	-2	0	-16
Cc1cc(C)n(-c2ccc(C(=O)OCC(=O)Nc3ccc(Cl)cc3[N+](=O)[O-])cc2)n1	6	13	nt	nt
CCOC(=O)C1CCN(Cc2cn[nH]c2-c2ccccc2)CC1	0	-5	0	4
O=C(c1ccco1)N1CCN(c2nc(C3CC3)nc3sc4c(c23)CCCC4)CC1	1	22	-11	77*
Cc1c(NC(=O)NCc2ccccc2)c(=O)n(-c2ccccc2)n1C	-2	13	8	-4
CCc1cccc(CC)c1NC(=O)COC(=O)c1cccc(-c2ccc(OC(C)=O)cc2)c1	16	9	nt	nt
CC1OC2(OC1C)C(=O)Nc1ccccc12 (stereo unspecified)	-1	-11	8	nt
O=c1c2cc(-c3ccccc3)sc2ncn1-n1cccc1	0	3	-7	nt
CCCCNC(=O)c1sc(=S)n2c1[nH]c(=O)c1ccccc12	-10	97*	11	100*
Cc1cc(Cl)ccc1OCC(=O)Nc1ccccc1N1CCOCC1	-1	27	-19	86*
SMILES	CD11b adhes enh	Mac1 fbg inh	Ecoli WT expand	Ecoli tolC
CCOc1cc2c3c(c1)C1(C(=O)N3C(C)(C)C=C2C)C(C#N)=C(N)Oc2cc(O)ccc21 (stereo unspecified)	-8	12	2	57
Clc1ccc(OCc2nn3c(C4CCCCC4)nnc3s2)cc1	-2	-12	-7	97*
CN(CCCC(=O)Nc1ccncc1)S(=O)(=O)c1ccc(Cl)cc1	-6	50*	2	-1
CCCCc1ccc(Nc2nc(CCC)cc(=O)[nH]2)cc1	-9	65	2	100*
Cc1ccc(C)c(Cn2c(C(=O)OC(C)C)cc3c2ccn3C)c1	nt	nt	10	nt
Cc1cccc(C(=O)CC(=O)c2cc(Cl)ccc2O)c1	-7	94	49	nt
CCCNC(=O)Cn1c(=O)oc2ccccc21	0	-8	6	nt
Cc1cc(N2CCN(C(=O)c3ccco3)CC2)nc(-c2ccccc2)n1	0	2	nt	5
O=C(O)c1cccc(S(=O)(=O)Nc2ccccc2Cl)c1	0	-11	6	-16
Clc1ccccc1CSc1nnc(-c2ccccn2)n1Cc1ccco1	-3	-5	-6	91*
O=C(Nc1cccc(C(F)(F)F)c1)N1CCC(c2nc(-c3ccc(F)cc3)no2)CC1	nt	nt	-1	89*
O=C(NCCc1ccccc1)c1nc2c(nnn2Cc2ccccc2Cl)c(=O)[nH]1	nt	nt	-14	97*
Cc1nn(-c2ccccc2)c(C)c1NC(=O)COc1ccc(Br)cc1Cl	5	1	nt	nt
CCOC(=O)c1c(NC(=O)c2cccnc2)sc(C)c1C	nt	nt	10	nt
Cc1cccnc1Nc1nc(-c2ccc(O)cc2O)cs1	-2	-6	10	100*
O=C(NCC1CCCO1)c1ccc2c(=O)n(CC3CCCO3)c(=S)[nH]c2c1 (stereo unspecified)	-5	-3	5	nt
CCOc1ccccc1-c1nn2c(Cc3ccccc3)nnc2s1	-1	-16	-9	99*
Cc1ccc2[nH]c3c(N4CCN(Cc5ccccc5)CC4)ncnc3c2c1	-2	84	5	1
CCOC(=O)C1CCN(S(=O)(=O)c2c(C)n[nH]c2C)CC1	1	-61	-1	-5
CCOC(=O)c1cnc(-n2cc(C)cn2)nc1Nc1ccccc1OCC	nt	nt	3	68*
CCOc1ccc(S(=O)(=O)Nc2cc(Cl)ccc2O)cc1	nt	nt	33	67*
Cc1ccc(S(=O)(=O)Nc2nc3ccccc3nc2NCc2ccco2)cc1	nt	nt	0	20
O=[N+]([O-])c1cccc(CSc2nnc(Cc3ccccc3)n2-c2ccc(F)cc2)c1	-2	-12	nt	nt
CCOc1ccccc1NC(=O)C1CCCCN1S(=O)(=O)c1ccc(F)cc1 (stereo unspecified)	0	-10	-4	nt
OCCn1c(-c2ccc3c(c2)OCO3)csc1=Nc1ccccc1	-7	62	9	76*
SMILES	CD11b adhes enh	Mac1 fbg inh	Ecoli WT expand	Ecoli tolC
Cc1ccc(C(NC(=O)NC(C)c2ccccc2)C(Cl)(Cl)Cl)cc1F (stereo unspecified)	-6	96	nt	nt
COc1ccc(/C=N/c2oc(-c3ccccc3)cc2C#N)cc1OC	1	-6	5	nt
COc1ccc(OC)c(S(=O)(=O)n2cnc3cc(C)c(C)cc32)c1	6	13	0	94*
O=S1(=O)C=C(SCc2ccc(Cl)c(Cl)c2)Nc2ccccc21	nt	nt	3	nt
Cc1cc(Nc2ccccc2)nc(-c2ccccc2O)n1	0	0	4	100*
Cc1ccc(-c2csc3ncn(-n4c(C)ccc4C)c(=O)c23)o1	6	3	-9	67*
O=C(CN1C(=O)C2(OCCO2)c2ccccc21)c1ccc(Cl)cc1	nt	nt	-14	0
c1ccc(-c2nc(N3CCCCCC3)c3ccccc3n2)nc1	-2	22	26	100*
O=C(Nc1ccccc1)Nc1ccc(S(=O)(=O)N2CCCCC2)cc1	nt	nt	27	100*
c1ccc(CCNc2ncnc3c2cnn3-c2ccccc2)cc1	nt	nt	nt	73*
CCOC(=O)CSC1=C(C#N)C(c2ccco2)C(C(=O)Nc2cccc(C(F)(F)F)c2)=C(C)N1 (stereo unspecified)	13	-4	-10	61*
